Measured values published in ChEMBL document CHEMBL4118110, “The identification of inhibitory compounds of Rickettsia prowazekii methionine aminopeptidase for antibacterial applications” (Bioorg Med Chem Lett, 2018).

Assay: (§1) Inhibition of Rickettsia prowazekii N-terminal His6-tagged methionine aminopeptidase 1 expressed in Escherichia coli DLB3 Rosetta cells at 10 uM using Met-AMC as substrate preincubated for 1 hr followed by 30 mins incubation after substrate addition measured after 90 mins in presence of MnCl2 by fluorescence assay relative to control
In short: (§2)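 Recombinant R. prowazekii MetAP with Mn(II) as the metal cofactor. Met-AMC substrate; release of free AMC is followed by fluorescence (excitation 360 nm, emission 460 nm). Activity is the slope of fluorescence versus time, compared with an uninhibited control.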

Row | Compound | inhibition
1 | CCCCn1cnc2sc(C(=O)O)c(C)c2c1=O | 46 to 54%
2 | Nc1nnc(SCc2cccc3ccccc23)[nH]1 | 74 to 83%
3 | CNS(=O)(=O)c1ccc(C(=O)O)o1 | 43 to 91%
4 | O=C(O)c1cc(-c2ccccc2)on1 | 80 to 82%
5 | Cc1ccc(C(=O)CSc2nnc(C)[nH]2)c(C)c1 | 54 to 68%
6 | CC(=O)Nc1ccc(C(=O)CSc2nnc(N)[nH]2)cc1 | 89%
7 | Cc1csc(-c2ccccn2)n1 | 85 to 89%
8 | COc1ccc2c(C)c(C(=O)O)[nH]c2c1 | 28 to 80%
9 | O=C(O)c1ccc(-c2ccc(Cl)c(Cl)c2)o1 | 46 to 51%
10 | CN(C)C(=O)CSc1nnc(-c2ccncc2)[nH]1 | 21 to 44%
11 | COc1ccc(C(=O)CSc2nnc[nH]2)cc1C | 1 to 48%
12 | Cc1[nH]nc(C(=O)O)c1-c1ccccc1 | 2 to 37%
13 | CCCN1CC(=O)C(c2nc3ccccc3[nH]2)=C1N | 1 to 31%
14 | Nc1nnc(SCc2ccc([N+](=O)[O-])cc2)[nH]1 | 42 to 45%
15 | O=C(O)c1ccc(CS(=O)(=O)c2ccccc2)o1 | 16 to 27%
16 | O=C(O)c1cc2ccc(F)cc2oc1=O | 23 to 78%
17 | O=C(O)c1csc(Cc2ccccc2)n1 | 1 to 67%
18 | CCCCCCSc1nnc(N)[nH]1 | 1 to 3%
19 | NC(=O)CSc1n[nH]c(-c2ccco2)n1 | 1 to 50%
20 | Nc1n[nH]c(SCc2ccccc2Cl)n1 | 24 to 34%
21 | CCc1nnc(SCC(=O)c2ccc(C)cc2)[nH]1 | 11 to 14%
22 | CCOC(=O)CSc1nnc(-c2ccncc2)[nH]1 | 1 to 59%

Row | Compound | inhibition
23 | Cc1cccc(OCc2ccc(C(=O)O)o2)c1 | 1 to 33%
24 | O=C(O)c1ccc(COc2ccccc2F)o1 | 5 to 46%
25 | COc1cccc(-c2cc(C(=O)O)no2)c1 | 31 to 35%
26 | CCc1nnc(SCC(=O)OC)[nH]1 | 6 to 25%
27 | Oc1ccc(Br)cc1-c1nnco1 | 1 to 14%
28 | COCc1nc(=O)c2c(C)c(C(=O)O)sc2[nH]1 | 2 to 48%
29 | O=C(O)c1ccc(-c2cc(Cl)ccc2Cl)s1 | 1 to 80%
30 | Cc1c(C(=O)O)sc2ncn(C(C)C)c(=O)c12 | 5 to 19%
31 | Cc1ccc(-n2nnc(C(=O)O)c2C2CC2)cc1 | 1 to 44%
32 | CCc1n[nH]c(SCC(=O)c2cccc([N+](=O)[O-])c2)n1 | 16 to 44%
33 | Cc1ccc(N2C(=O)CC(Sc3nc[nH]n3)C2=O)cc1 (stereo not drawn) | 40 to 56%
34 | Nc1ccc(C(=O)c2ccccc2)cc1N | 10 to 39%
35 | O=c1c2ccc(-c3ccccn3)nc2[nH]n1-c1ccccc1 | 1 to 55%
36 | Cc1ccc(NC(=O)CSc2nnc[nH]2)c(C)c1 | 25 to 66%
37 | O=C(O)c1cn(-c2ccccc2)nn1 | 1 to 47%
38 | NNC(=O)C(=O)Nc1ccccc1C(=O)O | 11 to 63%
39 | Cc1c(Cl)cccc1NC(=O)CSc1nnc[nH]1 | 22 to 62%
40 | CC(C)c1ccc(C(=O)CSc2nc[nH]n2)cc1 | 1 to 32%
41 | CCOC(=O)CSc1nnc(CC)[nH]1 | 6 to 22%
42 | Cc1nc(C(=O)O)c(-c2ccccc2F)s1 | 26 to 31%
43 | O=C(O)c1ccc(-c2cc(Cl)ccc2Cl)o1 | 1 to 57%

Assay: as §1, with “cells” for “cells at 10 uM”, “assay” for “assay relative to control”
In short: as §2

Row | Compound | IC50
44 | CCCCn1cnc2sc(C(=O)O)c(C)c2c1=O | 3.1 µM
45 | Nc1nnc(SCc2cccc3ccccc23)[nH]1 | 5 µM
46 | CNS(=O)(=O)c1ccc(C(=O)O)o1 | 0.27 µM
47 | O=C(O)c1cc(-c2ccccc2)on1 | 1.4 µM
48 | Cc1ccc(C(=O)CSc2nnc(C)[nH]2)c(C)c1 | 0.4 µM
49 | CC(=O)Nc1ccc(C(=O)CSc2nnc(N)[nH]2)cc1 | 10 µM
50 | Nc1nnc(SCCC(=O)OC2CCCCC2)[nH]1 | 9.4 µM
51 | Cc1n[nH]c(SCC(=O)c2cccc([N+](=O)[O-])c2)n1 | 1.2 µM
52 | Cc1csc(-c2ccccn2)n1 | 1.1 µM
53 | COc1ccc2c(C)c(C(=O)O)[nH]c2c1 | 3.7 µM
54 | O=C(O)c1cc2ccc(F)cc2oc1=O | 8.3 µM

Assay: Solubility of the compound
Assay type: physicochemical

Row | Compound | solubility
55 | CCCNC(=O)c1cc(-c2ccccn2)nc2ccccc12 | Insoluble
56 | C=CCNC(=O)c1cc(-c2ccccn2)nc2ccccc12 | Insoluble
57 | O=C(O)c1cc(-c2ccc(Cl)cc2)n[nH]1 | Insoluble
58 | NCc1nnnn1-c1cccc(Br)c1 | Insoluble
